# Results of several laboratories.
# Target: Serine/threonine-protein kinase 26 (STK26, Homo sapiens, UniProt Q9P289)
SMILES,read-out,action,technique,tested at,measurement,value
Cn1c2c(c3ccccc31)C(C#N)C(C)(C)NC2=O (centres unmarked),thermal stability,,DSF,10 µM,ΔTm,1.9 °C
F[C@@H]1CCN(c2nccc(-c3cnn4ncccc34)n2)C1,cell-free assay,,,1 µM,remaining signal,100%
Cn1c2c(c3ccc(Cl)c(Cl)c31)C(C#N)C1(CCNCC1)NC2=O (racemic),thermal stability,,DSF,10 µM,ΔTm,-0.5 °C
CN1CC(Oc2cnc(C#N)cc2-c2ccn3nc(NC(=O)C4CC4)cc3c2)C1,enzyme activity,inhibitor,,1 µM,inhibition,-9%
Nc1nc(Nc2ccccc2)sc1C(=O)c1c(F)cccc1F,enzyme activity,inhibitor,,10 µM,remaining activity,57%
Cn1c2c(Cl)c(Cl)ccc2c2cc[nH]c(=O)c21,thermal stability,,DSF,10 µM,ΔTm,1.5 °C
COc1cc2ncnc(Nc3ccc(Oc4ccccc4)cc3C)c2cc1OC,enzyme activity,inhibitor,,1 µM,inhibition,-2%
CC(C)(C)c1nc2c(s1)c1nc(N)ncc1c1ccc(NS(=O)(=O)c3c(F)cccc3F)c(F)c12,enzyme activity,inhibitor,radiometric,1 µM,remaining activity,98%
CC(=O)N1CCC(c2ccc(C(=O)NC(=N)N)cc2C(F)(F)F)CC1,cell-free assay,,competition with immobilised ligand,1 µM,remaining binding,97%
CC1CCCN1c1nccc(-c2cnn3ncccc23)n1 (centres unmarked),cell-free assay,,,1 µM,remaining signal,100%
O=C(Nc1cnn(-c2csc(C(=O)NC3COC3)c2)c1)Nc1ccccc1Cl,enzyme activity,inhibitor,,5 µM,remaining activity,98.3%
O=C1NC(=O)c2cc(Nc3ccc(F)cc3)c(Nc3ccc(F)cc3)cc21,cell-free assay,,,0.5 µM,remaining signal,99%
CN(c1nccc(-c2cnn3ncccc23)n1)C1CC1,cell-free assay,,,1 µM,remaining signal,100%
CCCCNc1ncc2c(-c3ccc(F)cc3)nn(C[C@H]3CC[C@H](N)CC3)c2n1,target engagement in cells,inhibitor,chemoproteomics,20 mM,inhibition,1.8%
O=C(NCCCNc1nc(Nc2cccc(NC(=O)N3CCCC3)c2)ncc1I)c1cccs1,enzyme activity,inhibitor,,1 µM,inhibition,-93%
Cc1ccc(C(=O)Nc2ccc(CN3CCN(C)CC3)c(C(F)(F)F)c2)cc1C#Cc1cnc2cccnn12,enzyme activity,inhibitor,,23.5 nM,remaining activity,86%
c1ccc(CNc2nc(N3CCOc4ccccc43)nc3c2CCCC3)cc1,target engagement in cells,inhibitor,chemoproteomics,20 mM,inhibition,38.2%
FC(F)c1nc2ccccc2n1-c1nc(N2CCOCC2)nc(N2CCOCC2)n1,enzyme activity,inhibitor,,10 µM,remaining activity,88%
COc1cc(-c2cc(-c3ccc(N4CCNCC4)cc3)cnc2C)cc(OC)c1OC,enzyme activity,inhibitor,,1 µM,inhibition,12%
N[C@H]1CCN(c2nccc(-c3cnn4ncccc34)n2)C1,cell-free assay,,,1 µM,remaining signal,71%
Oc1cccc(-c2nc(N3CCOCC3)c3oc4ncccc4c3n2)c1,enzyme activity,inhibitor,,10 µM,remaining activity,114%
O=C(Nc1ccc(Oc2ccc(F)cc2)cc1)N1CCc2ncccc2[C@H]1c1ccc(F)cc1,cell-free assay,,competition with immobilised ligand,1 µM,remaining binding,100%
COc1cc(Nc2cnc(C#N)c(O[C@H](C)CN(C)C)n2)ncc1-c1cnn(C)c1,enzyme activity,inhibitor,radiometric,10 µM,remaining activity,42%
N#CCCc1ccc2c(c1)-c1[nH]c3ccc([N+](=O)[O-])cc3c1CC(=O)N2,cell-free assay,,,0.5 µM,remaining signal,65.1%
O=C1NC(c2ccccn2)Sc2ccccc21 (centres unmarked),cell-free assay,,competition with immobilised ligand,1 µM,remaining binding,80%
Cc1cnn2ncc(-c3ccnc(N(C)C)n3)c2c1,cell-free assay,,,1 µM,remaining signal,98%
CS(=O)(=O)N1CCCC(NC(=O)[C@H](CCC2CCCCC2)NC(=O)c2ccc(CNc3ncnc4c3nnn4-c3ccccc3)cc2)C1 (some centres unmarked),cell-free assay,,competition with immobilised ligand,0.1 µM,remaining binding,92%
COc1ccnn2ncc(-c3ccnc(N(C)C)n3)c12,cell-free assay,,,1 µM,remaining signal,86%
CS(=O)(=O)c1cc(C2(NC(=O)c3cncc4c3cnn4-c3ccc(F)cc3)CC2)ccn1,cell-free assay,,competition with immobilised ligand,1 µM,remaining binding,97%
Oc1cccc(-c2nc(N3CCOCC3)c3oc4ncccc4c3n2)c1,cell-free assay,,,0.5 µM,remaining signal,98.6%
Cc1cc(NC(=O)c2cccc3cc(-c4cccc5[nH]nc(N)c45)ccc23)ccc1F,enzyme activity,inhibitor,,0.1 µM,activity vs control,107%
CN(C)C1CCN(CC#Cc2nn(C3CCCC3)c3nc(NCc4ccccc4)ncc23)C1 (centres unmarked),enzyme activity,inhibitor,FRET,0.1 µM,inhibition,9%
O=C(NC[C@@H]1[C@H]2CN(C(=O)OCc3cc(C(F)(F)F)cc(C(F)(F)F)c3)C[C@@H]12)c1ccc2[nH]nnc2c1,cell-free assay,,competition with immobilised ligand,1 µM,remaining binding,76%
Cn1c2c(Cl)c(Cl)ccc2c2cc(N)[nH]c(=O)c21,thermal stability,,DSF,10 µM,ΔTm,1.5 °C
N#CC1(c2ccccn2)CCN(Cc2cc(C(=O)N3CCCC3)c(=O)n3ccccc23)CC1,cell-free assay,,competition with immobilised ligand,1 µM,remaining binding,100%
COc1cc(-c2cc(-c3ccc(N4CCNCC4)cc3)cnc2N)cc(OC)c1OC,enzyme activity,inhibitor,,0.1 µM,inhibition,0%
FC(F)(F)Oc1cccc(-c2cnc3ccc(-c4ccncc4)nn23)c1,enzyme activity,inhibitor,radiometric,1 µM,activity vs control,96%
CN(C(=O)c1ccccc1)c1cc(N(C)c2ccc3c(c2)CCc2ccc(C(=O)NCCN4CCOCC4)cc2C3=O)ccc1F,cell-free assay,,competition with immobilised ligand,1 µM,remaining binding,78%
